Reference: article PMC3781598 (Pharmaceutical research, 2013)
In brackets after ≈: the same amount, converted by molar mass.

What was measured:
human CYP2A13 [1] = biological target: T1, human CYP2A13 (Homo sapiens, UniProt Q16696); test: Spectral ligand binding assay; settings: for Spectral shift type 2A13: UV/Vis difference spectra
T1 sequence (Q16696 25-494): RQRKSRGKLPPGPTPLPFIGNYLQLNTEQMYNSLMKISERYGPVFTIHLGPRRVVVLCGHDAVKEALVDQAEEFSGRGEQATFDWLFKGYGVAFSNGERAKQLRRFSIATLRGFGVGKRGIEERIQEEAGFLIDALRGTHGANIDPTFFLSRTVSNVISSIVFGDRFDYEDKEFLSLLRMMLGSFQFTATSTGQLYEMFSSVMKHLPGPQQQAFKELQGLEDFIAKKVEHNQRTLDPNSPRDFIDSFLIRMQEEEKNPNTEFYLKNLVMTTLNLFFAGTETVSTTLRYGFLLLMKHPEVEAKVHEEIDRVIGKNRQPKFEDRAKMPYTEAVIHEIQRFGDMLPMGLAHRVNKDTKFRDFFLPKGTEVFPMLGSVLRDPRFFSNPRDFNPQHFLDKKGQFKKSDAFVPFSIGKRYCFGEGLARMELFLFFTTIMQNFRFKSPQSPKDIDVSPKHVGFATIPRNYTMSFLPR

[2] = Aqueous solubility, shake-flask incubation method; assay type: physicochemical; settings: phosphate-buffered saline, pH 7.4, aqueous buffer, thermodynamic from solid
Outline: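 Shake-flask equilibration of test compound in phosphate-buffered saline, pH 7.4, for 24 h at room temperature.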

genetic toxicity = test: Ames test; assay type: cell-based; settings: compound concentrations 5-100 μM
[3] = Metabolic stability in lung microsomes; assay type: in vitro ADME; settings: human lung microsomes, 1 μM, 20-minute incubation
Outline: (§1)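 Pooled liver or lung microsomes (male B6C2F1 mouse, male Sprague-Dawley rat, human) at 1.0 mg protein/ml in 50 mM potassium phosphate pH 7.4, 3 mM MgCl2, 1 mM EDTA. […] Stopped at 0, 5, 10, 20 min with acetonitrile containing antipyrene, then LC/MS/MS. Single-exponential kel gave T1/2. CLint = kel × incubation volume/mg protein.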

[4] = Metabolic stability in lung microsomes; assay type: in vitro ADME, male B6C2F1 mouse; settings: for half-life at 1 μM / microsomal CLint at 1 μM: male, B6C2F1, mouse, lung microsomes, pH 7.4; for Percent Loss of Substrate: mouse lung microsomes, 1 μM, 20-minute incubation
Outline: as §1

CYP2C8 = biological target: T2, CYP2C8 (Homo sapiens, UniProt P10632); test: Metabolic stability phenotyping with recombinantly expressed CYPs; assay type: in vitro ADME; settings: recombinant CYP2C8, pH 7.4
T2 sequence (P10632 1-490): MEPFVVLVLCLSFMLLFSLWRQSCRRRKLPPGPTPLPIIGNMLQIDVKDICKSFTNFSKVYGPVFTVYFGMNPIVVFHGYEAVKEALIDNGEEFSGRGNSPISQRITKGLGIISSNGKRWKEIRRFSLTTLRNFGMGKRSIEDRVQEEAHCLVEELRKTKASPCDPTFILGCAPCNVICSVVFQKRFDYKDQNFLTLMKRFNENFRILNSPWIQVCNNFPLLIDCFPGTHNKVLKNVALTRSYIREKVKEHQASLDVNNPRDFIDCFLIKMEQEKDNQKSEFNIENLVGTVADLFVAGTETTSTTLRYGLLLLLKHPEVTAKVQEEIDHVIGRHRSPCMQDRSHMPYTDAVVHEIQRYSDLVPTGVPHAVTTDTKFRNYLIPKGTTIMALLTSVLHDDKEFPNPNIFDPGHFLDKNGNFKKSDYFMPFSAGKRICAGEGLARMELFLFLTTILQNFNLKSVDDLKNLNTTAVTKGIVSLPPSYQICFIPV
Outline: (§2)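 Each recombinant human CYP at 100 pmol/ml with 1 μM test compound in potassium phosphate pH 7.4, 3.33 mM MgCl2. Prewarmed 10 min at 37 °C, then started with NADPH regenerating system; no-NADPH buffer controls. Aliquots at 0–45 min quenched in methanol with buspirone internal standard. MS peak-area ratios gave ln(ratio)-vs-time slope, converted to T1/2. Duplicates.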

CYP2C9 = CYP2C9 (Homo sapiens, UniProt P11712); test: as above; assay type: in vitro ADME; settings: recombinant CYP2C9, pH 7.4
Outline: as §2

CYP2D6 = CYP2D6 (Homo sapiens, UniProt P10635); test: as above; assay type: in vitro ADME; settings: recombinant CYP2D6, pH 7.4
Outline: as §2

CYP3A4 = CYP3A4 (Homo sapiens, UniProt P08684); test: as above; assay type: in vitro ADME; settings: recombinant CYP3A4, pH 7.4
Outline: as §2

CYP2A6 / CYP2A13 = test: Coumarin metabolism assay; settings: human, pH 7.4, probe coumarin (7-hydroxylation), Selectivity Ki (2A6)/ Ki (2A13), ratio of the CYP2A6 value to the CYP2A13 value
human CYP2A13 [5] = biological target: T3, human CYP2A13 (Homo sapiens, UniProt Q16696); test: Coumarin metabolism assay
T3 sequence (Q16696 with tags, fused parts or gaps limits assumed): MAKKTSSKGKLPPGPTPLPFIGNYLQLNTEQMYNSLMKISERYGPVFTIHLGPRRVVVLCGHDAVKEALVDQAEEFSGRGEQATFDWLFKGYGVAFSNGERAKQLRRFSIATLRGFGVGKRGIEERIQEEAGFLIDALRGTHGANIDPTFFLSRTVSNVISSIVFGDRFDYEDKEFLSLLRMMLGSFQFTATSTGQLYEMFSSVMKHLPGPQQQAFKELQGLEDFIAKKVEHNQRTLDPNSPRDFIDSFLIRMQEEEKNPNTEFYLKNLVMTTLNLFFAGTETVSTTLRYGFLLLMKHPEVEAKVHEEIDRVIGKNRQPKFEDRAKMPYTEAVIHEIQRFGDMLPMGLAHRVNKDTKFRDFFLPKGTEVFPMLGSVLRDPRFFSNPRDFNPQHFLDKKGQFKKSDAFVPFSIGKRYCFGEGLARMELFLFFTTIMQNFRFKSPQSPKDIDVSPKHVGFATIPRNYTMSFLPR

[6] = Metabolic stability in wild type mouse lung microsomes; assay type: in vitro ADME; settings: pH 7.4
Outline: (§3)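 Microsomes from B6 Cyp2a(4/5)bgs-null (CYP2A/CYP2B knockout) or side-by-side wild-type mouse lung and liver, at 0.1 mg protein/ml. Buffer was 50 mM potassium phosphate pH 7.4, 3 mM MgCl2, 1 mM EDTA. […] Parent loss by LC/MS/MS. Single-exponential kel converted to T1/2; CLint = kel × volume/mg protein.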

[7] = Metabolic stability in knockout mouse liver microsomes; assay type: in vitro ADME
Outline: as §3

[8] = Metabolic stability in wild type mouse liver microsomes; assay type: in vitro ADME; settings: pH 7.4
Outline: as §3

[9] = Kd 2A13, spectral titration, ≥ = minimal Kd value
[10] = B6 Cyp2a(4/5)bgs-Null, mouse, liver microsomes from knockout mice, pH 7.4

Chain of CYP3A4 (P08684 2-503 limits assumed): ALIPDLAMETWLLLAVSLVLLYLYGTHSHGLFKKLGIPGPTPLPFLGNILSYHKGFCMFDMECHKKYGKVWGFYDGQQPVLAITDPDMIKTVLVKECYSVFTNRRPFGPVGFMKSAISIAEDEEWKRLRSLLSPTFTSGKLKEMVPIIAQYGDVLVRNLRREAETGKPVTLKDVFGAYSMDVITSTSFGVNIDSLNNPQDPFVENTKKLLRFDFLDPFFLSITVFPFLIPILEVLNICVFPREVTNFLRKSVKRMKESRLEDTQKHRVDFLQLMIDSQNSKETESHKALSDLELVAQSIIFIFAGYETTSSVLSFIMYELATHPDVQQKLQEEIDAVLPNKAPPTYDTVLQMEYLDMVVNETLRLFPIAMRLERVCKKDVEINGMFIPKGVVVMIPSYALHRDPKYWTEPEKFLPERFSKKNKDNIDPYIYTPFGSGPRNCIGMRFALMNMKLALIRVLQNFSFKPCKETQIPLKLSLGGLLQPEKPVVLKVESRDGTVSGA
Chain of CYP2D6 (P10635 whole entry): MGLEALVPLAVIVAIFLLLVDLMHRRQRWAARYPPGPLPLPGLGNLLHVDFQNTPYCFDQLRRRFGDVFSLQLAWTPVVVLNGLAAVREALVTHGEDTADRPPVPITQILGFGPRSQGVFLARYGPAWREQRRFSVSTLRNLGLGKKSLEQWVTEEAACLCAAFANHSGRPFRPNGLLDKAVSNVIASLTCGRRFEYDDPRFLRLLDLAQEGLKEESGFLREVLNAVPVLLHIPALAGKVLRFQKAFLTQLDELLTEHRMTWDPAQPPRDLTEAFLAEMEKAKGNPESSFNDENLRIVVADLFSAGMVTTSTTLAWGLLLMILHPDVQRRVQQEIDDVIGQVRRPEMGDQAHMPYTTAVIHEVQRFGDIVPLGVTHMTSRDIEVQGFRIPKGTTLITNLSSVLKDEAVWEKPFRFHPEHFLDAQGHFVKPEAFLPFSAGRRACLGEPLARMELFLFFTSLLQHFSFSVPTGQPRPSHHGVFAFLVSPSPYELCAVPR
Chain of CYP2C9 (P11712 whole entry): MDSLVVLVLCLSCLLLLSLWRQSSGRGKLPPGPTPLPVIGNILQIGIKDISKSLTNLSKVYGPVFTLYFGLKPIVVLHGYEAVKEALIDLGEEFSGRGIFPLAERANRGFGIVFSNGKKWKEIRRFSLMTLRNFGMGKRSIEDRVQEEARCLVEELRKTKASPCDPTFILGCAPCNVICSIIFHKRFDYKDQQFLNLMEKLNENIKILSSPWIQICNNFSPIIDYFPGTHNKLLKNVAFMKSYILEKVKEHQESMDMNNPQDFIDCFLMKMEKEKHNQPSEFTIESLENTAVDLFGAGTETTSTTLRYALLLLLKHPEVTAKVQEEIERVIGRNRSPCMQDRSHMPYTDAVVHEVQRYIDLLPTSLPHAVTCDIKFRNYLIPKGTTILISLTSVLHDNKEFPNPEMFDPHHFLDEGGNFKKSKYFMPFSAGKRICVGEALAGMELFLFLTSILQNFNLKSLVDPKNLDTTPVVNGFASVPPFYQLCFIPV

In the case of `Clc1ccccc1CN1CCOCC1` [Compound 3, 4-(2-chlorobenzyl)morpholine], the Kd (human CYP2A13 [1]; [9]) is reported as 5.9 ± 3.4 µM, the “Spectral shift type 2A13” value (human CYP2A13 [1]) is reported as “I” and the solubility at 24 h [2] is reported as 180 µM (≈ 38.1 µg/mL). The Ames test revertants (genetic toxicity) was “few or no revertants”, the “Percent Loss of Substrate” value [3] was “No Loss/No Loss” and the half-life at 1 μM [4] was 1.6 min. For the same molecule, the microsomal CLint at 1 μM [4] was 433 µL/min/mg, the “Percent Loss of Substrate” value [4] was 99.9% and the half-life at 1 μM (CYP2C8) was 62 min. For the same molecule, the half-life at 1 μM (CYP2C9) was 476 min, the half-life at 1 μM (CYP2D6) was 61 min and the half-life at 1 μM (CYP3A4) was 33 min. It also gave a selectivity ratio at 10 min (CYP2A6 / CYP2A13) of no less than 25 and a Ki (human CYP2A13 [5]) of 39.7 ± 4.3 µM.

For `Fc1cccc(Cl)c1CN1CCOCC1` [Compound 7, 4-(2-chloro-6-fluorobenzyl)morpholine], the Kd (human CYP2A13 [1]; [9]) was 5.2 µM, the Kd (human CYP2A13 [1]; Kd CYP2A13, follow-up titration of HTS hit, Figure 1D) was roughly 2 µM and the “Spectral shift type 2A13” value (human CYP2A13 [1]) was “I”. For the same molecule, the solubility at 24 h [2] was 184 µM (≈ 42.3 µg/mL), the Ames test revertants (genetic toxicity) was “few or no revertants” and the “Percent Loss of Substrate” value [3] was “No Loss/No Loss”. The half-life at 1 μM [4] was 1.3 min, the microsomal CLint at 1 μM [4] was 551 µL/min/mg and the “Percent Loss of Substrate” value [4] was 100%. The half-life at 1 μM (CYP2C8) was 51 min, the half-life at 1 μM (CYP2C9) was 230 min and the half-life at 1 μM (CYP2D6) was 78 min. It also gave a half-life at 1 μM (CYP3A4) of 25 min, a half-life at 1 μM [6] of 124 min and a microsomal CLint at 1 μM [6] of 55.7 µL/min/mg. For the same molecule, the “increase in metabolic stability, transgenic vs wild type liver microsomes” value ([7]; 0.1 mg/ml protein) was 1.7 fold, the half-life at 1 μM [7, 10] was 127 min and the microsomal CLint at 1 μM [7, 10] was 54.8 µL/min/mg. The half-life at 1 μM [8] was 73 min, the microsomal CLint at 1 μM [8] was 95.3 µL/min/mg and the selectivity ratio at 10 min (CYP2A6 / CYP2A13) was 7.5. For the same molecule, the Ki (human CYP2A13 [5]) was 38.1 µM.
